Measurements reported in ChEMBL document CHEMBL4270594, “Design, synthesis and pharmacological evaluation of new 3-(1H-benzimidazol-2-yl)quinolin-2(1H)-one derivatives as potential antitumor agents” (Eur J Med Chem, 2018).
Activity calls are given as the source filed them. The calls are words filed in the database; no cut-off is given here.

Experiments:
[1] = test system: BEL-7404 tumor cell line; test: Cell cycle arrest in human Bel7404 cells assessed as accumulation at G2-phase at 9 uM after 48 hrs by propidium iodide staining based flow cytometry (reference value: 18.84%); type: functional
[2] = test system: BEL-7404 tumor cell line; test: Antitumor activity against human Bel7404 cells xenografted in Balb/c nude mouse assessed as tumor growth inhibition at 50 mg/kg, ip bid for 20 days measured on day 21 post last dose relative to control; type: functional; conditions: BEL-7404, ip, read-out: TGI
[3] = test system: BEL-7404 tumor cell line; test: Antitumor activity against human Bel7404 cells xenografted in Balb/c nude mouse assessed as relative tumor volume increment rate at 25 mg/kg, ip bid for 20 days measured on day 21 post last dose relative to control; type: functional
[4] = test system: BEL-7404 tumor cell line; test: Antitumor activity against human Bel7404 cells xenografted in Balb/c nude mouse assessed as relative tumor volume increment rate at 50 mg/kg, ip bid for 20 days measured on day 21 post last dose relative to control; type: functional
[5] = test system: Mus musculus; test: Toxicity in Balb/c nude mouse xenografted with human Bel7404 cells assessed as change in body weight at 25 to 50 mg/kg, ip bid for 20 days; type: organism-based; conditions: in vivo, 480 h
[6] = test system: Mus musculus; test: Effect on caspase-3 protein expression in tumor tissues of Balb/c nude mouse xenografted with human Bel7404 cells at 25 to 50 mg/kg, ip bid for 20 days measured on day 21 by Western blot analysis; type: functional, organism-based
[7] = test system: Mus musculus; test: Downregulation of caspase-9 protein expression in tumor tissues of Balb/c nude mouse xenografted with human Bel7404 cells at 25 to 50 mg/kg, ip bid for 20 days measured on day 21 by Western blot analysis; type: functional, organism-based
[8] = test system: BEL-7404 tumor cell line; test: Antitumor activity against human Bel7404 cells xenografted in Balb/c nude mouse assessed as induction of necrosis at 25 to 50 mg/kg, ip for 20 days measured on day 21 post last dose by hematoxylin and eosin staining based microscopic method; type: functional, organism-based
[9] = test system: BEL-7404 tumor cell line; test: Antitumor activity against human Bel7404 cells xenografted in Balb/c nude mouse assessed as tumor growth inhibition at 25 mg/kg, ip bid for 20 days measured on day 21 post last dose relative to control; type: functional; conditions: BEL-7404, ip, read-out: TGI
[10] = test system: HepG2; test: Induction of apoptosis in human HepG2 cells assessed as early apoptotic cells at 10 uM after 24 hrs by Annexin V-FITC/ propidium iodide staining based flow cytometry (reference value: 6.5%); type: functional
[11] = test system: HepG2; test: Induction of apoptosis in human HepG2 cells assessed as necrotic cells at 10 uM after 24 hrs by Annexin V-FITC/ propidium iodide staining based flow cytometry (reference value: 0.28%); type: functional
[12] = test system: HepG2; test: Cell cycle arrest in human HepG2 cells assessed as accumulation at G2/M phase after 48 hrs by propidium iodide staining based flow cytometry; type: functional
[13] = test system: HepG2; test: Induction of apoptosis in human HepG2 cells assessed as early apoptotic cells at 8 uM after 24 hrs by Annexin V-FITC/ propidium iodide staining based flow cytometry (reference value: 6.5%); type: functional
[14] = test system: HepG2; test: Downregulation of CDK1 protein expression in human HepG2 cells at 6 to 10 uM after 12 hrs by Western blot analysis; type: functional, cell-based
[15] = test system: HepG2; test: Upregulation of Bax protein expression in human HepG2 cells at 6 to 10 uM after 12 hrs by Western blot analysis; type: functional, cell-based
In short: (§1)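 HepG2 cell lysates after compound treatment analyzed by western blot for the target protein, compared with untreated negative control.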

[16] = test system: HepG2; test: Cell cycle arrest in human HepG2 cells assessed as accumulation at S-phase at 8 uM after 48 hrs by propidium iodide staining based flow cytometry (reference value: 30.49%); type: functional
[17] = test system: HepG2; test: Induction of apoptosis in human HepG2 cells assessed as necrotic cells at 8 uM after 24 hrs by Annexin V-FITC/ propidium iodide staining based flow cytometry (reference value: 0.28%); type: functional
[18] = test system: HepG2; test: Induction of apoptosis in human HepG2 cells assessed as membrane blebbing at 6 to 10 uM after 12 hrs by acridine orange/ethidium bromide staining based fluorescence microscopic method; type: functional, cell-based
In short: (§2)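 HepG2 cells stained with acridine orange/ethidium bromide and examined by fluorescence microscopy; nuclei scored as yellow/green or orange, with pycnosis, membrane blebbing and cell budding taken as apoptotic morphology.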

[19] = test system: HepG2; test: Induction of apoptosis in human HepG2 cells assessed as pycnosis at 6 to 10 uM after 12 hrs by acridine orange/ethidium bromide staining based fluorescence microscopic method; type: functional, cell-based; in short: as §2
[20] = test system: HepG2; test: Upregulation of caspase-9 protein expression in human HepG2 cells at 6 to 10 uM after 12 hrs by Western blot analysis; type: functional, cell-based; in short: as §1
[21] = test system: HepG2; test: Upregulation of p21 protein expression in human HepG2 cells at 6 to 10 uM after 12 hrs by Western blot analysis; type: functional, cell-based; in short: as §1
[22] = test system: Mus musculus; test: Upregulation of Bax protein expression in tumor tissues of Balb/c nude mouse xenografted with human NCI-H460 cells at 25 to 50 mg/kg, ip bid for 13 days measured on day 14 by Western blot analysis; type: functional, organism-based
In short: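 Tumors from NCI-H460 xenografted BALB/c nude mice (25 or 50 mg/kg, vehicle 5% DMSO in saline) collected at day 14; protein levels in tumor tissue determined by western blot versus vehicle control.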

[23] = test system: HepG2; test: Induction of apoptosis in human HepG2 cells assessed as late apoptotic cells at 10 uM after 24 hrs by Annexin V-FITC/ propidium iodide staining based flow cytometry (reference value: 1.91%); type: functional
[24] = test system: HepG2; test: Induction of apoptosis in human HepG2 cells assessed as late apoptotic cells at 6 uM after 24 hrs by Annexin V-FITC/ propidium iodide staining based flow cytometry (reference value: 1.91%); type: functional
[25] = test system: HepG2; test: Cell cycle arrest in human HepG2 cells assessed as accumulation at S-phase at 6 uM after 48 hrs by propidium iodide staining based flow cytometry (reference value: 30.49%); type: functional
[26] = test system: HepG2; test: Downregulation of Bcl2 protein expression in human HepG2 cells at 6 to 10 uM after 12 hrs by Western blot analysis; type: functional, cell-based
[27] = test system: HepG2; test: Cell cycle arrest in human HepG2 cells assessed as accumulation at G1-phase at 6 uM after 48 hrs by propidium iodide staining based flow cytometry (reference value: 50.47%); type: functional
[28] = test system: HepG2; test: Induction of apoptosis in human HepG2 cells assessed as late apoptotic cells at 8 uM after 24 hrs by Annexin V-FITC/ propidium iodide staining based flow cytometry (reference value: 1.91%); type: functional
[29] = test system: HepG2; test: Induction of mitochondrial cytochrome-c release in to cytotol in human HepG2 cells at 6 to 10 uM after 12 hrs by Western blot analysis; type: functional, cell-based
[30] = test system: HepG2; test: Induction of apoptosis in human HepG2 cells assessed as live cells at 10 uM after 24 hrs by Annexin V-FITC/ propidium iodide staining based flow cytometry (reference value: 91.31%); type: functional
[31] = test system: Mus musculus; test: Upregulation of APAF-1 protein expression in tumor tissues of Balb/c nude mouse xenografted with human NCI-H460 cells at 25 to 50 mg/kg, ip bid for 13 days measured on day 14 by Western blot analysis; type: functional, organism-based
[32] = test system: HepG2; test: Cell cycle arrest in human HepG2 cells assessed as accumulation at G1-phase at 10 uM after 48 hrs by propidium iodide staining based flow cytometry (reference value: 50.47%); type: functional

O=c1[nH]c2cc3c(cc2cc1-c1nc2cc(Cl)ccc2[nH]1)OCO3
Activity [1]: 30.58%
inhibition in vivo at 50 mg/kg [2]: 44.9%
T/C [3]: 51.5%
T/C [4]: 44.8%
Activity [5]: Non-Toxic
Activity [6]: inactive
Activity [7]: Active
Activity [8]: Active
inhibition in vivo at 25 mg/kg [9]: 41.2%

O=c1[nH]c2ccccc2cc1-c1nc2cc(Cl)ccc2[nH]1
Activity [10]: 45.57%
Activity [11]: 0.45%
Activity [12]: Dose-dependent effect
Activity [13]: 35.9%
Activity [14]: Active
Activity [15]: Active
Activity [16]: 29.19%
Activity [17]: 0.32%
Activity [18]: Active
Activity [19]: Active
Activity [20]: Active
Activity [21]: Active
Activity [22]: Active
Activity [23]: 16.68%
Activity [24]: 10.4%
Activity [25]: 29.48%
Activity [26]: Active
Activity [27]: 41.52%
Activity [28]: 10.42%
Activity [29]: Active
Activity [30]: 37.3%
Activity [31]: Active
Activity [32]: 23.66%
